Screening data from PubChem BioAssay.
Neddylation inh: blocks human cullin neddylation. P61081+Q13564. TR-FRET cullin neddylation, biochemical. inhibition, % at 25 µM. 360,000 compounds, 0.58% hits. AID 651699; in the data active = inhibition above about 36%
Target sequence (P61081 whole entry, looked up): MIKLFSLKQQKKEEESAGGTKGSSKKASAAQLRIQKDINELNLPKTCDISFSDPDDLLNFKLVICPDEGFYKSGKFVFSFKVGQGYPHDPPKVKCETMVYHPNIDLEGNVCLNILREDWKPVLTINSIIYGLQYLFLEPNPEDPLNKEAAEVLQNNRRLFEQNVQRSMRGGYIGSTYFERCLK
Target sequence (Q13564 whole entry, looked up): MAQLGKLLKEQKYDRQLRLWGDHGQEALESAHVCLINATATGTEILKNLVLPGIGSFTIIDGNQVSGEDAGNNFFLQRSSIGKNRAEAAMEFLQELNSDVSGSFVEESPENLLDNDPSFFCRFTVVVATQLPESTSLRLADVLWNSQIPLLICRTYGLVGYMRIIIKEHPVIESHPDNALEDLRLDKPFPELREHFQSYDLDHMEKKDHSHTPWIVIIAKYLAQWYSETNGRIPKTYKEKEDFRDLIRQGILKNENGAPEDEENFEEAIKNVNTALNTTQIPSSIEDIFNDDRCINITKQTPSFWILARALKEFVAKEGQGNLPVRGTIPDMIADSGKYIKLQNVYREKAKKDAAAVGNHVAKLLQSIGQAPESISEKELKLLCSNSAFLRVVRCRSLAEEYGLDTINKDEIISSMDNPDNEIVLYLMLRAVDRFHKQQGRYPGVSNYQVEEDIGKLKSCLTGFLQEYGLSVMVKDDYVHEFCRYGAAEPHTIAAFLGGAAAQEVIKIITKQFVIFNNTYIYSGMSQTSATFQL
SR-BI uptake up: activators of SR-BI mediated HDL lipid uptake. CHO ldlA[mSR-BI] cells, DiI-HDL uptake fluorescence, 3 h; 100 = double the neutral-control signal. activation, % at 12.5 µM. 320,000 compounds, 0.096% hits. AID 504775;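 active = mean replicate activation of at least 60% and every replicate at or above 60%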;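 also: 0% = median plate neutral-control signal and 100% = twice that signal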
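System: CHO ldlA[mSR-BI] cells / Medium: HEPES-buffered (25 mM, pH 7.4) F12 plus 0.5% BSA / Probe or stimulus: labelled HDL, 10 µg/mL / Doses: single compound concentration, delivered by pin transfer / Schedule: 3 h, 37 °C / Measured by: DiI fluorescence, bottom read / Measure: cell-associated DiI fluorescence as measure of HDL uptake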
SR-BI DiI inh: blocks mouse SR-BI lipid uptake from DiI-HDL; Q61009; ldlA[mSR-BI] CHO cells, DiI-HDL uptake fluorescence, 3 h; inhibition, % at 12.5 µM; 320,000 compounds, 0.96% hits; AID 488896;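 active = mean replicate inhibition of at least 70% and a set share of replicates each scoring 70 or more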;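 also: 0% = median of neutral control wells and 100% = median of positive control wells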
UBC13 polyUb: inhibitors of human UBC13 polyubiquitin chain formation. P61088. TR-FRET. inhibition, % at 20 µM. 330,000 compounds, 0.47% hits; in the data active = inhibition above about 45%, passing the limit was not always enough
Casp3 counter: caspase-3 inhibition (UBC13 counter-screen); shares compounds with UBC13 polyUb; inhibition, % at 20 µM; AID 488856; Recombinant caspase-3, Caspase-Glo 3/7 luminescence, 60 min; 1,400 compounds, 4% hits;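 active = mean inhibition across replicates above about 26%, limit read from the data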;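 also: plate controls were DMSO with caspase-3 for no effect and DMSO wells lacking enzyme for full effect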
UBC13 conf: confirmation of human UBC13 polyubiquitin inhibitors; shares compounds with UBC13 polyUb; UBC13 polyubiquitination, TR-FRET, biochemical; inhibition, % at 10 µM; 1,400 compounds, 68% hits; AID 488859; in the data active = inhibition above about 45%
The depositor's hits bear a star; ? = inconclusive; . = not tested or not shown. A selection: hits, their analogues and other compounds. The true share with any hit is near 1.9%.

SMILES	Neddylation inh	SR-BI uptake up	SR-BI DiI inh	UBC13 polyUb	Casp3 counter	UBC13 conf
CC1CCCCC12NC(=O)N(CC(=O)N1CCN(S(=O)(=O)/C=C/c3ccccc3)CC1)C2=O (stereo not given)	2	-4	4	-13	.	.
COc1ccccc1C(=O)NNC1=C(C(=O)C(F)(F)F)CCC1	-12	-8	8	-4	.	.
CC1CCCCN1CCNC(=O)c1ccc2c(=O)n(Cc3ccc(Cl)cc3)c(=S)[nH]c2c1 (stereo not given)	-41	1	-1	49*	-1	61*
Cn1c(SCC(=O)c2ccc(F)cc2)ncc(C(=O)Nc2ccccc2)c1=O	-62	15	-15	58*	79*	69*
COc1ccc(C(=O)Nc2ccc(NS(=O)(=O)c3ccccc3)cc2)cc1OC	-1	-74	74*	15	.	.
CC12CCC(O)CC1=CCC1C2CCC2(C)C1CCC21CCC(=O)O1 (stereo not given)	1	22	-22	.	.	.
C#CCOCCOCCOCCNc1nc(N2CCN(C(=O)CCCCCCCCCCNC(=O)[C@@H](CCC(=O)O)n3cc(CCCCCN)nn3)CC2)nc(N2CCN(C(=O)CCCCCCCCCCNC(=O)[C@H]([C@@H](C)CC)n3cc(CCCCCN)nn3)CC2)n1	-16	9	-9	114*	-2	104*
CCOC(=O)Cc1csc(NC(=O)CSc2nc(=O)[nH]c3c2CCCC3)n1	3	-5	5	0	.	.
CCCCn1c(SCC(=O)Nc2cc(C)[nH]n2)nc2ccsc2c1=O	3	15	-15	50*	-2	53*
COc1ccc(-n2c(SCC(=O)N3CCOCC3)nc3ccccc3c2=O)cc1	-5	12	-12	?	.	.
CCOc1ccccc1/C=N/NC(=O)c1c(C)nc2ccc(Br)cn12	7	-66	66	13	.	.
COc1ccc(NC(=O)CS(=O)CC(=O)Nc2cc(Cl)ccc2OC)cc1 (stereo not given)	-2	-16	16	54*	-2	53*
COc1ccc(NS(=O)(=O)c2cccc(C(=O)NNC(=O)CNC(=O)c3cccc(C)c3)c2)cc1	-4	9	-9	-12	.	.
COC(=O)[C@@]12CCCCN1[C@H](c1ccc(-c3cc(C(C)=O)cs3)c(OC)c1)[C@H]1C(=O)N(C)C(=O)[C@H]12	-247	-65	65	52*	-6	36
Cc1ccn2c(NC3CCCC3)c(-c3ccccn3)nc2c1	38*	-23	23	34	.	.
COc1ccc(CCNC(=O)c2ccc(OCc3c(C)noc3C)c(OC)c2)cc1	-61	-60	60	2	.	.
CCOC(=O)C1CCN(C(=O)/C=C/c2ccc(S(=O)(=O)N3CCOCC3)cc2)CC1	-5	63*	-63	-10	.	.
CN1CCN(CCCNC(=O)c2ccc(/C=C3\Oc4ccccc4N(Cc4ccccc4F)C3=O)cc2)CC1	.	10	-10	45*	-4	52*
CCOc1ccc(NC(=O)Cn2c(=O)n(CCCC(=O)NC3CCN(Cc4ccccc4)CC3)c(=O)c3ccccc32)cc1	-2	.	.	92*	-1	97*
CCN(CC)CCNC(=O)c1cc2c(=O)n(CC)c3ccccc3c2s1	.	-54	54	57*	0	62*
Cc1ccc(/C=N/NC(=O)c2nnn(-c3nonc3N)c2-c2ccccc2)o1	5	-22	22	-7	.	.
C/C(=N\NC(=O)c1nnn(-c2nonc2N)c1CN(C)c1ccccc1)c1ccccc1O	.	-5	5	-14	.	.
Nc1ncnc(N)c1NC(=O)c1cc(Cl)c(OCc2ccccc2)c(Cl)c1	0	.	.	.	.	.
C#CCOCCOCCOCCNc1nc(N2CCN(C(=O)[C@H](CCCCN)n3cc(CN)nn3)CC2)nc(N2CCN(C(=O)[C@H](CCCCN)n3cc([C@@H](N)[C@H](C)CC)nn3)CC2)n1	18	14	-14	109*	-2	108*
COc1ccc(N2CC(O)=C(c3nc(-c4ccccc4)cs3)C2=N)cc1	0	.	.	-2	.	.
O=C1C=C(c2n[nH]nc2-c2ccccc2)C[C@@H](c2ccc(F)cc2)C1	-13	.	.	.	.	.
CCOC(=O)c1c(NC(=O)COC(=O)c2ccccn2)sc(C(=O)N(C)C)c1C	-3	-10	10	-14	.	.
